In ChEMBL document CHEMBL1143384, “Discovery of novel inhibitors of Trypanosoma cruzi trans-sialidase from in silico screening” (Bioorg Med Chem Lett, 2009):
The source made the active and inactive calls. The rule behind the calls is not given here.

Tests used:
[1] = target: T1, Trans-sialidase (Trypanosoma cruzi) (UniProt Q26966); assay: Inhibition of Trypanosoma cruzi trans-Sialidase at 1 mM by MuNANA assay
T1 sequence (whole entry): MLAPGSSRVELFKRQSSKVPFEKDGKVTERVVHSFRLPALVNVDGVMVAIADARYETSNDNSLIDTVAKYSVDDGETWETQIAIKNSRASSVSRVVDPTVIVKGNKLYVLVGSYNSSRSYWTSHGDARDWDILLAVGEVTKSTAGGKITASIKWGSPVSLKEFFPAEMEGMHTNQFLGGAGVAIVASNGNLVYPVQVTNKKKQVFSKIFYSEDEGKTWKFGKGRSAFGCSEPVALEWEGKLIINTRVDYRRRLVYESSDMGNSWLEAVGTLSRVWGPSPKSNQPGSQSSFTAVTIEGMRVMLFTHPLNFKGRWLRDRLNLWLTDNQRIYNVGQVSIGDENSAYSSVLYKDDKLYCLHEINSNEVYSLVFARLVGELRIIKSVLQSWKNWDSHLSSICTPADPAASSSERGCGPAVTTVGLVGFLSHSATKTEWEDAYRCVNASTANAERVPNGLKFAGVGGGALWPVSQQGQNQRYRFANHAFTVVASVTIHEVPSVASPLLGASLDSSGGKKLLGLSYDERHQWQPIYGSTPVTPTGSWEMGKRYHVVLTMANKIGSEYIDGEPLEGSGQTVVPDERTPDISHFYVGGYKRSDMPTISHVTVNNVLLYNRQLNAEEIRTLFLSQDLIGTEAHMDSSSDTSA
Outline: (§1)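 Recombinant TcTS in a continuous fluorimetric assay in 96-well format, with 4-methylumbelliferyl sialoside (MuNANA) as substrate, following sialic acid hydrolysis. Compounds were first screened at 1 mM, or at the highest concentration their solubility allowed, in triplicate. IC50 was then determined in the same assay for compounds inhibiting more than 50%.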

[2] = target: T2, Trans-sialidase (Trypanosoma cruzi, UniProt Q26966); assay: Inhibition of Trypanosoma cruzi trans-Sialidase by MuNANA assay; outline: as §1
T2 sequence (Q26966 whole entry): T1 sequence (whole entry)

[3] = target: T2, Trans-sialidase; assay: Inhibition of Trypanosoma cruzi trans-Sialidase by TIA assay
Outline: (§2)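 Trans-sialidase inhibition assay (TIA), which measures sialic acid transfer from sialyllactose as donor to 14C-radiolabelled lactose as acceptor.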

[4] = target: T2, Trans-sialidase; assay: Inhibition of Trypanosoma cruzi trans-Sialidase; outline: as §1
[5] = target: T1, Trans-sialidase (Trypanosoma cruzi); assay: Inhibition of Trypanosoma cruzi trans-Sialidase at 0.025 mM by MuNANA assay; outline: as §1
[6] = target: T1, Trans-sialidase (Trypanosoma cruzi); assay: Inhibition of Trypanosoma cruzi trans-Sialidase at 0.125 mM by MuNANA assay; outline: as §1
[7] = target: T1, Trans-sialidase (Trypanosoma cruzi); assay: Inhibition of Trypanosoma cruzi trans-Sialidase at 0.5 mM by MuNANA assay; outline: as §1
[8] = target: T1, Trans-sialidase (Trypanosoma cruzi); assay: Inhibition of Trypanosoma cruzi trans-Sialidase at 1 mM by TIA assay; outline: as §2
[9] = target: T1, Trans-sialidase (Trypanosoma cruzi); assay: Inhibition of Trypanosoma cruzi trans-Sialidase at 0.1 mM by MuNANA assay; outline: as §1
[10] = target: T1, Trans-sialidase (Trypanosoma cruzi); assay: Inhibition of Trypanosoma cruzi trans-Sialidase at 0.05 mM by MuNANA assay; outline: as §1
[11] = target: T1, Trans-sialidase (Trypanosoma cruzi); assay: Inhibition of Trypanosoma cruzi trans-Sialidase at 0.01 mM by MuNANA assay; outline: as §1

Structure (SMILES) | inhibition [1] [%] | IC50 [2] [µM] | other results
CCCOC(=O)c1c(NC(=O)C2CCCCC2C(=O)O)sc(C)c1C (stereo unspecified) | 87 | 210 | –
CC(=O)Nc1ccc(C(=O)O)nc1N | – | – | IC50 [4]: 440 µM
COc1ccc(NC(=O)CC2(CC(=O)O)CCCCC2)cc1OC | – | – | Activity [1]: inactive
CC(=O)Nc1ccc(S(=O)(=O)Nc2nc3n(n2)C(c2ccc(Cl)cc2)C=C(c2ccccc2)N3)cc1 (stereo unspecified) | – | – | Activity [5]: inactive
CC(=O)N[C@H]1C(O)CC(P(=O)(O)CCO[C@H]2[C@@H](O)[C@@H](CO)OC(O)[C@@H]2O)=C[C@@H]1O (single isomer, unassigned) | – | – | IC50 [4]: 1500 µM
COCCNC(=O)c1ccc(NS(=O)(=O)c2cc(Cl)sc2Cl)cc1 | 50 | – | –
O=C(O)CC(C(=O)Nc1cc(C(F)(F)F)cc(C(F)(F)F)c1)C1=CCCCC1 (stereo unspecified) | 32 | – | –
CC(=O)Nc1ccc(S(=O)(=O)Nc2nc(-c3ccccc3)c(-c3ccccc3)o2)cc1 | – | – | inhibition [6]: 22%
COc1ccc(CC(=O)Nc2ccc(S(=O)(=O)Nc3nc(C)cc(C)n3)cc2)cc1 | – | – | inhibition [7]: 42%
COc1cccc(CNC(=O)Cc2c(C(=O)O)[nH]c3ccc(Cl)cc23)c1 | – | – | inhibition [7]: 57%
O=c1[nH]c(O)c(C(c2ccc3c(c2)CN2CCOCC2O3)c2c(O)[nH]c(=O)[nH]c2=O)c(=O)[nH]1 (stereo unspecified) | – | – | inhibition [7]: 28%
O=C(O)C1CC=C(Cl)CC1C(=O)NCC1OCCc2ccccc21 (stereo unspecified) | 26 | – | –
O=C(O)C/C(=C\c1cccc(O)c1)c1nc2ccccc2s1 | – | – | inhibition [9]: 30%; IC50 [3]: 520 µM
COc1ccc(Nc2nc3ccccc3nc2NS(=O)(=O)c2ccc(NC(C)=O)cc2)c(OC)c1 | – | – | inhibition [10]: 32%
CC(=O)Nc1ccc(C(=O)O)cc1CO | – | – | IC50 [4]: 540 µM
CCn1nc(NS(=O)(=O)c2ccc(C)cc2)c2cc3cc(C)ccc3nc21 | – | – | Activity [11]: inactive
OC[C@H]1O[C@@H](O[C@@H]2[C@@H](CO)O[C@](O)(CO)[C@H]2O)[C@H](O)[C@@H](O)[C@H]1O [LACTULOSE] | – | – | IC50 [4]: 570 µM
CC(=O)N[C@H]1[C@H]([C@H](O)[C@H](O)CO)OC(C(=O)O)=C[C@@H]1O [NEU5AC2EN] | – | – | Ki [4]: 12300 µM
Cc1ncc(COP(=O)(O)O)c(C=O)c1O [PYRIDOXAL PHOSPHATE ANHYDROUS] | – | – | Ki [4]: 7300 µM
CCOP(=O)(O)C1=C[C@H](O)[C@@H](NC(C)=O)[C@H](OCCO)C1 | – | – | IC50 [4]: 5000 µM
COc1cc(C2C(C(=O)c3ccc4c(c3)OCCO4)=C(O)C(=O)N2CCCN(C)C)cc(OC)c1OC (stereo unspecified) | – | – | inhibition [7]: 41%

Further lines, with some results ahead:

inhibition [1] [%] | IC50 [2] [µM] | Structure (SMILES) | other results
94 | 120 | O=C(O)C/C(=C\c1cccc(F)c1)c1nc2ccccc2s1 | –
92 | 150 | CC(C)Oc1ccccc1/C=C(\CC(=O)O)c1nc2ccccc2s1 | IC50 [3]: 290 µM
91 | 120 | Cc1ccc(C)c(/C=C(\CC(=O)O)c2nc3ccccc3s2)c1 | –
82 | 280 | Cc1ccc(S(=O)(=O)Nc2nnc(SCC(=O)Nc3ccc4c(c3)OCO4)s2)cc1 | –
21 | – | COC(=O)c1ccc(Oc2ccc(C(F)(F)F)cc2NC(=O)c2ccccc2C(=O)O)s1 | –
36 | – | O=C(O)c1ccccc1C(=O)NCCCc1c(C(=O)O)[nH]c2cc3c(cc12)OCCO3 | –
90 | 160 | CCOc1ccccc1/C=C(\CC(=O)O)c1nc2ccccc2s1 | IC50 [3]: 420 µM
79 | 290 | CC(=O)c1sccc1NC(=O)c1ccccc1C(=O)O | inhibition [8]: 32%
23 | – | CC1(C)SC2c3ccccc3C(=O)N2C1C(=O)NC(Cc1c[nH]c2ccccc12)C(=O)O (stereo unspecified) | –
92 | 150 | O=C(O)C/C(=C\c1cccc(C(F)(F)F)c1)c1nc2ccccc2s1 | –
– | 180 | COc1ccc(/C=C(\CC(=O)O)c2nc3ccccc3s2)cc1OC | inhibition [7]: 84%
84 | 270 | CC(=O)c1sc(C(C)(C)C)cc1NC(=O)c1ccccc1C(=O)O | –
23 | – | Cc1c(NS(=O)(=O)c2cccc(C(=O)NCc3ccncc3)c2)c(=O)n(-c2ccccc2)n1C | –
30 | – | COc1ccc(C(CC(=O)O)NC(=O)COc2cc(C)ccc2C)cc1OC (stereo unspecified) | –
91 | 310 | COc1cccc(/C=C(\CC(=O)O)c2nc3ccccc3s2)c1 | –
